Experimental findings from ChEMBL document CHEMBL4706754, “Trisubstituted Pyrrolinones as Small-Molecule Inhibitors Disrupting the Protein-RNA Interaction of LIN28 and Let-7” (ACS Med Chem Lett, 2021) are described below.

The nature of assay [1]: Inhibition of human His-tagged LIN28A (16 to 187 residues) interaction with FAM-labelled preE-let-7f-1 miRNA (unknown origin) pretreated with protein for 30 mins followed by miRNA addition and measured after 15 mins by fluorescence polarization assay. Put shortly:
(§1)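 LIN28A (residues 16–187) purified by nickel affinity chromatography; tested both His-tagged and with tag removed by TEV protease. Protein titrated into FAM-labeled preE-let-7f-1, FP read alongside total fluorescence. Unlabeled preE-let-7f-1 as positive control. Dose–response over eight concentrations, top 60 μM or 30 μM, in quadruplicate; some IC50s extrapolated from the observed curves.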

The target of assay [2] is T1, Protein lin-28 homolog A (Homo sapiens) (UniProt Q9H9Z2).
T1 sequence (whole entry): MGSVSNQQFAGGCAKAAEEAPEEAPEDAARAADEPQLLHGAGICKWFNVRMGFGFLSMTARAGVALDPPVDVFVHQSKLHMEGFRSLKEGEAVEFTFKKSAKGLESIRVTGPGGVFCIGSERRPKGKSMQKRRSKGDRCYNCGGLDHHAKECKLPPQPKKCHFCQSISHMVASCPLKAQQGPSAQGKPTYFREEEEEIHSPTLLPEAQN
Kind of assay: Inhibition of LIN28A cold shock domain (16 to 126 residues) (unknown origin) assessed as increase in thermal stability measured after 45 mins by differential scanning fluorimetry. Particulars: dose 0.78-100 µM.

The nature of assay [3]: Stabilization of interaction of GST-fused C-terminal region of PMA2 YDI (unknown origin)/eGFP-fused tobacco 14-3-3 expressed in Escherichia coli incubated for 2 hrs by fluorescence based analysis relative to PPI-1.
In assay [4] the test system is JAR. The assay can be described thus: Inhibition of LIN28/let-7 miRNA interaction in human JAR cells assessed as increase in cellular let-7g mature miRNA level at 5 to 20 uM measured after 24 hrs by RT-qPCR analysis. Type of assay: cell-based. Particulars: dose 5-20 µM.
Assay [5] deals with JAR. Kind of assay: Inhibition of LIN28/let-7 miRNA interaction in human JAR cells assessed as increase in cellular let-7a mature miRNA level at 5 to 20 uM measured after 24 hrs by RT-qPCR analysis. The format is cell-based. The following applies: dose 5-20 µM.
The nature of assay [6]: Inhibition of human His-tagged LIN28A (16 to 187 residues) interaction with mouse preE-let-7f-Cy3 miRNA pretreated with protein for 2 hrs followed by incubation with miRNA and measured after 15 mins by EMSA method. The following applies: time 135.0 min.
Assay [7] in a line: Stabilization of interaction of GST-fused C-terminal region of PMA2 YDI (unknown origin)/eGFP-fused tobacco 14-3-3 expressed in Escherichia coli incubated for 2 hrs by fluorescence based analysis.
Assay [8] is described as follows: Inhibition of LIN28 (unknown origin) expressed in Escherichia coli BL21 (DE3) Rosetta interaction with FAM-labelled preE-let-7 miRNA (unknown origin) by fluorescence polarization assay. More on the design: species or system Homo sapiens. In a few lines:
as §1

Assay [9] can be described thus: Inhibition of human His-tagged LIN28A(16 to 187 residues) interaction with mouse preE-let-7f-Cy3 miRNA at 2.5 to 75 uM pretreated with protein for 2 hrs followed by incubation with miRNA and measured after 15 mins by EMSA method relative to control. Particulars: dose 2.5-75 µM, time 135.0 min.

Molecules are shown by their SMILES. Active and inactive are the calls of the source. The calls are words filed in the database; no cut-off is given here. A value given as a limit tells only on which side of the number the result lay.

Regarding `COc1ccc(C(=O)C2=C(O)C(=O)N(c3ccc(O)c(C(=O)O)c3)C2c2ccc(C(=O)O)cc2)cc1` (configuration not stated), in [1], the IC50 came to 30 µM.

For `O=C(O)c1ccc(C2C(C(=O)c3ccc(Br)cc3)=C(O)C(=O)N2c2ccc(O)c(C(=O)O)c2)cc1` (configuration not stated), in assay [1], the IC50 amounted to 30 µM.

`O=C(C1=C(O)C(=O)N(c2ccc(O)c(C(=O)O)c2)C1c1ccc(-c2nccs2)cc1)c1ccc(Br)cc1` (configuration not stated): the figures for the Activity entry in [2] and in [3] were “Dose-dependent effect” and below 30%, respectively. Also, the inhibition entry in [4] and in assay [5] was “Active” each time. In addition, the inhibition result in assay [6] was “Dose-dependent effect”.

In the case of `O=C(O)c1cccc(N2C(=O)C(O)=C(C(=O)c3ccccc3)C2c2ccc(-c3nccs3)cc2)c1` (configuration not stated), in assay [1], the IC50 stood at 30 µM.

As for `O=C(C1=C(O)C(=O)N(c2ccc(O)c(C(=O)O)c2)C1c1ccc([N+](=O)[O-])cc1)c1ccccc1` (configuration not stated), in [7], the EC50 came out at 100 µM.

In assay [8], `CCOc1cccc2c1N[C@@H](c1ccc(C(=O)O)cc1)[C@H]1CC=C[C@@H]21` registered an IC50 of 7 µM.

On to `O=C(O)c1ccc(C2C(C(=O)c3ccccc3)=C(O)C(=O)N2c2ccc(O)c(C(=O)O)c2)cc1` (configuration not stated), for which the Activity in [3] is below 30%.

As for `O=C(O)c1cccc(N2C(=O)C(O)=C(C(=O)c3ccc(Br)cc3)C2c2ccc(-c3nccs3)cc2)c1` (configuration not stated), the inhibition result in assay [9] was “inactive”.
